Reference: paper PMC10905692 (ACS Omega, 2024)
“Also recorded” adds a separate entry of the source.

Tests used:
PTP1B [1] = molecular target: T1, PTP1B (Homo sapiens, UniProt P18031); assay: Enzyme kinetic assay; type: biochemical; conditions: for kinetic mode: Lineweaver–Burk plots; for KIS: inhibition constant for enzyme–substrate complex
T1 sequence (P18031 1-435): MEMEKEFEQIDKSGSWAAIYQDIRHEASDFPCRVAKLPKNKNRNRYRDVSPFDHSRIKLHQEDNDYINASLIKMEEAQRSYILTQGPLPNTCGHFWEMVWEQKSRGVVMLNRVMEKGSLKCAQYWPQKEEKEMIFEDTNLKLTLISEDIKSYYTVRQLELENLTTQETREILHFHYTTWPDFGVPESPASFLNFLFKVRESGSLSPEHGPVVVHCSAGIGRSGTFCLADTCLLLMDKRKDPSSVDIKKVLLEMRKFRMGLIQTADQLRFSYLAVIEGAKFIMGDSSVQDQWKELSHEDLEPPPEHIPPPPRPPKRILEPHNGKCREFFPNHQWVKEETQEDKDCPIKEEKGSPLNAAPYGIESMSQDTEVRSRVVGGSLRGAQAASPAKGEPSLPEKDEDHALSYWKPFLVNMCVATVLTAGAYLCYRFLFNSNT
Procedure, shortened: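 Human recombinant PTP1B in Tris-HCl pH 7.5 buffer (25 mM Tris, 1 mM EDTA, 2 mM 2-mercaptoethanol, 1 mM dithiothreitol); test compounds dissolved in DMSO. Steady-state rates were taken across varied inhibitor and substrate concentrations and analysed by Lineweaver–Burk and Dixon plots. KI and KIS came from secondary plots of slopes or 1/Vmax intercepts vs inhibitor concentration (eqs 2–4). Reversibility was judged from activity vs enzyme concentration at several inhibitor levels.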

PTP1B [2] = molecular target: T1, PTP1B; assay: Time-dependent assays and progress curves; type: biochemical
Procedure, shortened: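 PTP1B was preincubated with test compound for 0, 5, 10, 15, 30, 45, 60 or 75 min (0.2 μM), then residual activity was read. Progress curves were recorded at actual substrate concentration across several inhibitor concentrations by absorbance at 405 nm, […] the ~10 min lag. vi, vs, kobs and Ki app were fitted with eqs 5–8. kobs was plotted against inhibitor concentration to give k3 and k4.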

PTP1B [3] = molecular target: T1, PTP1B; assay: PTP1B inhibitory assay; type: biochemical
PTP1B [4] = molecular target: T1, PTP1B; assay: Fluorescence quenching measurement of binding affinity; conditions: for n (number of binding sites) / KSV (Stern–Volmer constant): fluorescence quenching; for KSV (Stern–Volmer constant): 0–25 μM inhibitor
Procedure, shortened: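 Intrinsic fluorescence quenching of human recombinant PTP1B, at the enzyme level of the activity assays, in assay buffer. Test compound was added at 0, 1.6, 3.2, 6.2, 12.5 and 25 μM. Emission spectra were recorded over 300–400 nm with 250 nm excitation and 2 nm slits. KSV was obtained by Stern–Volmer analysis; binding constant KA and number of sites n from eqs 9–10.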

[5] = Ki (inhibition constant), estimated using Dixon plots
[6] = KI, inhibition constant for free enzyme, secondary plots

Structure (SMILES)	Ki (PTP1B [1]; [5]) [µM]	kinetic mode (PTP1B [1])	reversibility of the inhibitor to the enzyme (PTP1B [1]; initial velocity plots at different inhibitor concentrations)	Ki (PTP1B [2]) [µM]	time-dependent inhibition type (PTP1B [2]; preincubation 0–75 min, kobs vs inhibitor concentration linear)	k3 (PTP1B [2]; slow-binding, progress curves) [μM^–1 min^–1]	k4 (PTP1B [2]; slow-binding, progress curves) [min^–1]	fold more effective (inhibition activity) (PTP1B [3]; trans 1 vs cis 2) [fold]	Kd (PTP1B [4]) [µM]	n (number of binding sites) (PTP1B [4])	KSV (Stern–Volmer constant) (PTP1B [4])	IC50 (PTP1B [3]) [µM]	fold effective vs mother compound (PTP1B [3]; pyran compound 5 vs 6) [fold]	Ki (PTP1B [1]; [6]) [µM]	KIS (PTP1B [1]; secondary plots) [µM]	fold better inhibition than mother skeleton (PTP1B [3]; glycosides 11 vs 6 and 13 vs 8) [fold]
CC1(C)C=Cc2c(cc(O)c3c2O[C@H](c2ccccc2)[C@@H](O)C3=O)O1 [Compound 1, (2R,3R)-3,5-dihydroxy-8,8-dimethyl-2-phenyl-2,3-dihydro-4H,8H-pyrano[2,3-f]chromen-4-one]	0.07	competitive mode; also recorded: competitive inhibitors	typical reversibility	0.0641	simple slow-binding inhibitor; also recorded: slow binding mode; also recorded: slow binding characteristics	0.2262	0.0145	13	27.8	1.09	0.4375 × 10^5 L·mol^–1	–	–	–	–	–
CC1(C)C=Cc2c(cc(O)c3c2O[C@H](c2ccccc2)[C@H](O)C3=O)O1 [Compound 2, (2R,3S)-3,5-dihydroxy-8,8-dimethyl-2-phenyl-2,3-dihydro-4H,8H-pyrano[2,3-f]chromen-4-one]	1.04	competitive inhibitors	–	–	–	–	–	–	370	1.16	0.0304 × 10^5 L·mol^–1	2.24 ± 0.5	–	–	–	–
CC1(C)C=Cc2c(cc(O)c3c2O[C@H](c2ccc(O)cc2)[C@@H](O)C3=O)O1 [Compound 5, yukovanol]	3.46	noncompetitive inhibitor	–	–	–	–	–	–	1110	1.20	0.0132 × 10^5 L·mol^–1	3.07 ± 0.2	9	–	–	–
O=C1c2c(O)cc(O)cc2O[C@H](c2ccc(O)cc2)[C@H]1O [Compound 6, dihydrokaempferol]	34.7	noncompetitive	–	–	–	–	–	–	10000	0.79	0.0002 × 10^5 L·mol^–1	35.4 ± 0.7	–	–	–	–
CC1(C)C=Cc2c(cc(O)c3c(=O)cc(-c4ccc(O)cc4)oc23)O1 [Compound 7, atalantoflavone]	0.45	competitive	–	–	–	–	–	–	72.5	0.93	0.0569 × 10^5 L·mol^–1	1.19 ± 0.3	–	–	–	–
O=c1cc(-c2ccc(O)cc2)oc2cc(O)cc(O)c12 [Compound 8, apigenin]	2.9	competitive	–	–	–	–	–	–	769	1.02	0.0056 × 10^5 L·mol^–1	5.99 ± 0.5	–	–	–	–
O=c1cc(-c2ccc(O)cc2O)oc2cc(O)cc(O)c12 [Compound 10, norartocarpetin]	2.71	mixed-type inhibitions; also recorded: mixed type I	–	–	–	–	–	–	833	1.06	0.0124 × 10^5 L·mol^–1	3.39 ± 0.2	–	2.68	5.23	–
O=c1cc(-c2ccc(O)cc2)oc2cc(O[C@@H]3O[C@H](CO)[C@@H](O)[C@H](O)[C@H]3O)cc(O)c12 [Compound 13, apigenin-7-O-β-D-glucopyranoside]	0.18	mixed type I	–	–	–	–	–	–	22.1	0.97	0.3803 × 10^5 L·mol^–1	0.22 ± 0.3	–	0.18	0.80	27
